# Results taken from PMC9753181 (ACS Omega, 2022).
# Entries after “also recorded” stand apart in the source; their conditions may differ. Where two headings read alike, the source gives them in different places.
# How the values were obtained:
# [1] = tested on: Vero E6 cells
# [2] = tested on: SARS-CoV-2; details: cited from earlier work; for EC50, inhibit SARS-CoV-2 replications in vitro: entry inhibitors
# [3] = tested on: influenza; assay: Predicted anti-influenza EC50 by pEC50 = pIC50 + Log Fic; details: A549, read-out: Predicted EC50 (anti-influenza)
# [4] = tested on: A549 cells
# [5] = tested on: SARS-CoV-2; details: hamster; cited from earlier work
# [6] = tested on: influenza; details: read-out: Observed EC50, influenza replication; A549 cells; cited from earlier work
# [7] = tested on: ACE2; assay: ACE2 expression in Vero E6 cells; assay type: cell-based; details: 48 h, RNA-seq, western blot
# [8] = tested on: SARS-CoV-2; details: cited from earlier work
# [9] = IV injection of RDV, mice
# [10] = IV injection of RDV, nonhuman primates; cited from earlier work
# [11] = IV injection of RDV, rhesus macaques
# [12] = tested on: multidrug resistance-associated protein 4 (MRP4); details: ref 28 (RDV), FDA Office of Clinical Pharmacology Review (GS-441524); cited from earlier work
# [13] = tested on: RdRp of SARS-CoV-2; details: read-out: IC50, inhibition of RdRp of SARS-CoV-2; active form of RDV; cited from earlier work
# [14] = tested on: SARS-CoV-2; details: rhesus macaque, cited from earlier work
# [15] = target: SARS-CoV-2 M^pro (Severe acute respiratory syndrome coronavirus 2, UniProt P0DTD1); details: cited from earlier work
# [16] = tested on: A549-ACE2 cells
# [17] = tested on: Calu-3 cells; assay: Cytotoxicity; assay type: cell-based
# In short: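 Calu-3 cells were grown in medium supplemented with 1% non-essential amino acids and 1% sodium pyruvate at 37 °C, 5% CO2. Cells were seeded and cultured for 24 h, then exposed to test compound for 48 h. CCK8 solution was added at 10% and incubated 15 min to read viability.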
structure (smiles),measurement,setting,value
"CCN(CC)CCCC(C)Nc1ccnc2cc(Cl)ccc12 (centres unmarked) [CQ, Chloroquine]",Drug accumulation with verapamil (P-gp inhibitor),[1],facilitated accumulation
same,"EC50, inhibit SARS-CoV-2 replications in vitro",[2],low micromolar
"NC(=O)c1nc(F)c[nH]c1=O [FAV, Favipiravir]",EC50,[3],3.2 µM
same,Fic,"[1]; Vero E6, Fic = fu,cell x Kp",0.03371
same,Drug accumulation with verapamil (P-gp inhibitor),[1]; Vero E6 cells,increased FAV accumulation
same,Fic,[4],0.03145
same,Infectious titers in the lung,[5],reduction of infectious titers in the lung
same,EC50,[6],3 µM
same,EC50,"[2]; read-out: Observed EC50, SARS-CoV-2 replication, Vero E6",65 to 400 µM
same,ACE2 expression,[7],reduced angiotensin-converting enzyme 2 (ACE2) expression
N#C[C@@]1(c2ccc3c(N)ncnn23)O[C@H](CO)[C@@H](O)[C@H]1O [GS-441524],SARS-CoV-2 replication in vivo,"[8]; oral administration of GS-441524, mouse model",inhibit SARS-CoV-2 replication in vivo
same,Lung concentration of GS-441524 relative to its predicted EC50,[9],10 fold
same,Bloodstream concentration of GS-441524 relative to RDV,[10],1000 fold
same,Lung concentration of GS-441524 relative to its predicted EC50,[11],10 fold
same,Substrate of MRP4,[12],not a substrate
N#C[C@@]1(c2ccc3c(N)ncnn23)O[C@H](COP(=O)(O)OP(=O)(O)OP(=O)(O)O)[C@@H](O)[C@H]1O [GS-443902],IC50,[13],0.032 µM
"CCN(CCO)CCCC(C)Nc1ccnc2cc(Cl)ccc12 (centres unmarked) [HCQ, hydroxychloroquine]",Infectious titers in lungs,[14],failed to reduce infectious titers
same,Inhibition of M^pro activities at 200 μM,[15],slightly inhibited
same,Drug accumulation with verapamil (P-gp inhibitor),[1]; Vero E6 cells,facilitated accumulation
same,Infectious titers in lungs,[5],failed to reduce infectious titers
same,"EC50, inhibit SARS-CoV-2 replications in vitro",[2],low micromolar
"CCC(CC)COC(=O)[C@H](C)N[P@](=O)(OC[C@H]1O[C@@](C#N)(c2ccc3c(N)ncnn23)[C@H](O)[C@@H]1O)Oc1ccccc1 [RDV, Remdesivir]",Antiviral activity in vivo,[14]; RDV,strong antiviral activities
same,Virus titer in the lung / antiviral activity in vivo,"[8]; RDV, mouse",successfully reduce virus titer in the lung; also recorded: strong antiviral activities
same,Drug accumulation with ceefourin (MRP4 inhibitor),[1]; Vero E6 cells,significantly increased RDV accumulation
same,Drug accumulation with verapamil (P-gp inhibitor),[1]; Vero E6 cells,significantly increased RDV accumulation
same,Drug accumulation with ceefourin (MRP4 inhibitor),[16],Neither verapamil nor ceefourin changed RDV accumulation
same,Drug accumulation with verapamil (P-gp inhibitor),[16],Neither verapamil nor ceefourin changed RDV accumulation
same,Substrate of MRP4,[12],substrate
COc1ccc(CCN(C)CCCC(C#N)(c2ccc(OC)c(OC)c2)C(C)C)cc1OC (centres unmarked) [verapamil],Cytotoxicity,[17],strong cytotoxicity
